Only some compounds are listed: those with a hit (about 2.2% of all), similar ones and a draw of the others.
NadD inh = inhibitors of Staphylococcus aureus NadD; AID 602399; 360,000 compounds, 0.78% hits; purified NadD enzyme, colorimetric absorbance read-out; inhibition, % at 20 µM; in the data active = inhibition above about 26%
rCAG RNA binder = molecules binding r(CAG) RNA repeats; inhibition, % at 3 µM; r(CAG) RNA repeat, TO-PRO-1 dye displacement fluorescence; AID 651821; 370,000 compounds, 1.3% hits;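 active = inhibition above the plate cutoff, the mean of all test compounds on that plate plus 3 SD, cut at about 35% in these data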;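 also: 0% = DMSO alone and 100% = 100 µM mitoxantrone as full dye displacement; higher means more dye released from RNA so lower well fluorescence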
ARFGAP1 inhibitor = rat ARFGAP1 inhibition; AID 651572; 360,000 compounds, 0.26% hits; inhibition, % at 16.5 µM; Arfgap1-stimulated ARF1 GTP hydrolysis, GDP FP detection;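 active = inhibition above a per-plate limit, mean inhibition of low control wells plus 3 SD, cut at about 25% in these data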;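 also: 0% = DMSO wells with enzyme and 100% = wells lacking Arfgap1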
Target sequence (Q62848 1-136 limits assumed): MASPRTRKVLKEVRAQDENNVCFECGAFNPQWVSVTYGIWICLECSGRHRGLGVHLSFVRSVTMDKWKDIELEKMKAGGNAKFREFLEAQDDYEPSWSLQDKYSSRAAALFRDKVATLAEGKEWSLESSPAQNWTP
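Material: truncated rat Arfgap1 GAP domain; Incubation: compound-enzyme preincubation 20 min, reaction 120 min, detection 60 min, 25 °C; Read-out: percent inhibition of Arfgap1-stimulated GTP hydrolysis; Technique: FP, GDP Alexa 633 tracer displaced from anti-GDP antibody, 620/688 nm; Controls: No-Arfgap1 wells (100%) versus DMSO full-reaction wells (0%); Replication: single well per compound.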
ASAP1 inh = ASAP1 ArfGAP inhibition; Q9ULH1; ASAP1-stimulated ARF1 GTP hydrolysis, GDP FP detection; inhibition, % at 16.5 µM; 360,000 compounds, 0.19% hits; AID 624377; in the data active = inhibition above about 25%;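 also: 0% = vehicle with enzyme and substrate and 100% = no enzyme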
Target sequence (Q9ULH1 325-724 limits assumed): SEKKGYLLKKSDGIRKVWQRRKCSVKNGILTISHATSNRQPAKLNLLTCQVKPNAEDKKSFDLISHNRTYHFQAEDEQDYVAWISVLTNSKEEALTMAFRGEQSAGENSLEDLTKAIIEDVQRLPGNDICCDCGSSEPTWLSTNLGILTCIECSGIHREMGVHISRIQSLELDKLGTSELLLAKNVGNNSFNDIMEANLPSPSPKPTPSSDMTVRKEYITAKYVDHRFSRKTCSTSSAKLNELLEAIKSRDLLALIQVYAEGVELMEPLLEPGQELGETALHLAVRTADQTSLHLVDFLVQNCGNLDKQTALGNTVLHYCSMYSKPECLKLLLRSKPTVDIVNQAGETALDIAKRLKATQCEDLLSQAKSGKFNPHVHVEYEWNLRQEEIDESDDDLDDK
NadD inh conf = confirmation of Staphylococcus aureus NadD inhibitors; shares compounds with NadD inh; purified S. aureus NadD, colorimetric enzyme assay; inhibition, % at 20 µM; 2,000 compounds, 13% hits; AID 624309; in the data active = inhibition mostly above about 42%, no sharp cut-off; inactive = mostly below about 42%
rCAG binder conf = r(CAG) RNA repeat binding, confirmation | shares compounds with rCAG RNA binder | AID 652065 | TO-PRO-1 dye displacement fluorescence | 4,300 compounds, 70% hits | inhibition, % at 3 µM;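 active = inhibition above a per-plate cutoff, the mean inhibition of sample wells plus 3 SD, cut at about 35% in these data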;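 also: loss of TO-PRO-1 fluorescence as compound displaces dye from 1x1 AA loop RNA; 0% = DMSO only wells and 100% = 100 µM mitoxantrone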
DNA CAG counter = counter-screen for rCAG RNA binders: DNA CAG dye complex inhibitors; d(CAG) DNA oligo TO-PRO-1 dye displacement, fluorescence; shares compounds with rCAG RNA binder; AID 652068; inhibition, % at 3 µM; 4,300 compounds, 94% hits;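 active = inhibition above its plate's cutoff, the mean test-well inhibition plus 3 SD, cut at about 4.8% in these data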;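 also: 0% = DNA dye mix with DMSO and 100% = 100 µM mitoxantrone; hits displace the dye from DNA and so lower well fluorescence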
DNA CAG DR = DNA CAG dye complex inhibition, dose response counter-screen; DNA CAG/GTC duplex TO-PRO-1 dye displacement fluorescence; IC50, µM; shares compounds with rCAG RNA binder; AID 686960; 250 compounds, 20% hits; in the data active = IC50 below about 10 µM
The depositor's hits bear a star; i = inactive; . = no result given.

SMILES	NadD inh	rCAG RNA binder	ARFGAP1 inhibitor	ASAP1 inh	NadD inh conf	rCAG binder conf	DNA CAG counter	others
Cc1ccccc1NC(=O)Cn1nnc(-c2ccncc2)n1	.	2	.	.	.	.	.
O=C(/C=C/c1ccco1)NC(=S)Nc1nc(-c2ccc3ccccc3c2)cs1	30*	40*	7	-3	2	20	14*
O=C(/C=C/c1ccc(Cl)c([N+](=O)[O-])c1)Nc1ccc(NC(=O)c2ccco2)cc1	4	1	7	12	.	.	.
Nc1scc2c(C(=O)N/N=C/c3ccc(Cl)cc3)nn(-c3ccccc3)c(=O)c12	40*	41*	6	-2	14	25	16*
COc1cc(C2CC(=O)c3c(ccc4ccccc34)N2)ccc1O (centres undefined)	3	2	7	1	.	.	.
CCCCCCCCCCC(C(=O)O)C1(C(=O)O)CCC(=O)O1 (centres undefined)	5	0	8	4	.	.	.
CCn1c2ccccc2c2cc(NC(=O)CSc3nccc(=O)[nH]3)ccc21	41*	44*	10	-1	50*	40*	16*
COc1ccc(CN(Cc2ccc(C(=O)O)cc2)C(=S)Nc2ccccc2C)cc1OC	7	2	5	-2	.	.	.
Nc1[nH]c(C(=O)c2ccc(Br)cc2)c(-c2ccc(Br)cc2)c1C(=O)NCc1ccc(-c2ccccc2)cc1	.	16	6	6	.	.	.
O=C(Nc1cc(Br)ccc1O)c1cc(-c2ccco2)on1	29*	43*	13	2	11	42*	19*
O=C(N/N=C/c1ccc([N+](=O)[O-])o1)c1cc(-c2cccc(Br)c2)nc2ccccc12	72*	43*	-4	-5	3	47*	29*
CC(O)C(NC(=O)OCc1ccccc1)C(=O)OCc1ccccc1 (centres undefined)	-4	-1	8	-2	.	.	.
CCn1c(N)c(C(=O)NCC2CCCO2)sc1=S (centres undefined)	5	-1	7	-14	.	.	.
O=C(COC(=O)c1cc(-c2ccco2)nc2ccccc12)NCc1ccccc1	46*	38*	13	6	19	10	4
O=c1cc(-c2ccc(O)c(-c3c(O)cc(O)c4c(=O)cc(-c5ccc(O)cc5)oc34)c2)oc2cc(O)cc(O)c12	77*	92*	21	1	66*	79*	53*
O=C1COC(c2ccccc2O)=NN1CCCl	-4	2	-3	-12	.	.	.
O=C(Nc1cccc(S(=O)(=O)NC2=NCCCCC2)c1)c1cc(-c2ccco2)nc2ccccc12	46*	35*	-4	3	59*	24	16*
CC[C@H](CCCCCCCn1ccc2ccccc21)CCC(=O)N(c1ccccc1)c1ccccc1	.	9	.	.	.	.	.
CCNc1ccc(Br)cc(C(=O)/C=C/c2ccc(Cl)cc2Cl)c1=O	39*	45*	-3	9	11	48*	21*
C=CCSC1=N/C(=C\c2sccc2C)C(=O)S1	14	9	8	4	.	.	.
COc1ccc(-c2cc(C(F)(F)F)c3c(n2)sc2c(O)cc(=O)[nH]c23)c(OC)c1	30*	42*	12	7	45	42*	14*
CCN(CC)S(=O)(=O)c1ccc(C(=O)Nc2nnc(NC(=S)Nc3ccccc3)s2)cc1	47*	61*	11	5	22	64*	33*
CCCSc1nnc(NC(=O)c2sc3nc(-c4cccs4)ccc3c2N)s1	37*	36*	-16	-2	10	68*	33*
CCn1c2ccccc2c2c3ncc4cccn4c3ccc21	39*	39*	-1	-7	5	55*	25*
O=C(N/N=C\C=C\c1ccco1)c1cc(-c2ccc3ccccc3c2)n[nH]1	54*	44*	0	10	69*	34	20*
SMILES	NadD inh	rCAG RNA binder	ARFGAP1 inhibitor	ASAP1 inh	NadD inh conf	rCAG binder conf	DNA CAG counter	others
CCOc1ccc(CCNC(=O)c2cc(-c3ccccc3)c(N3CCOCC3)s2)cc1OC	.	10	.	.	.	.	.
O=c1cc(CN2CCN(c3ccccc3)CC2)c2cc(O)c(-c3ccccc3)cc2o1	19	6	5	3	.	.	.
CCCOc1cccc(C(=O)NC(=S)Nc2ccccc2)c1	0	2	5	-7	.	.	.
CS(=O)(=O)c1sc2nc(-c3cccs3)cc(-c3ccccc3)c2c1N	74*	65*	-3	1	14	70*	36*
COC(=O)[C@H](C)NC(=O)[C@H](CC(C)C)NC(=O)OC(C)(C)C	.	2	.	.	.	.	.
Cc1sc(NC(=O)c2sc3nc4c(C)cccc4cc3c2N)c(C#N)c1C	62*	68*	7	5	7	60*	32*
CC(C(=O)O)c1ccc2c(c1)[nH]c1ccc(Cl)cc12 (centres undefined)	-2	11	-7	10	.	.	.
CC(=O)Nc1ccc(S(=O)(=O)Nc2nc3ccccc3nc2Sc2nncn2C)cc1	-3	-9	-2	5	.	.	.
CCOC(=O)C1=CCN(S(=O)(=O)c2ccccc2F)C1c1ccccc1 (centres undefined)	-6	1	1	6	.	.	.
O=C(O)CSc1c2c(nc3cc(C(=O)Nc4cccc(C(F)(F)F)c4)ccc13)CCC2	34*	72*	-12	-5	31	57*	21*
Cn1cccc1CC(=O)NN=C/C=C\c1ccco1	.	20	.	.	.	.	.
CC(C)C[C@H]1CNC(=O)C(=O)N1C[C@@H]1CCCN1C[C@H](Cc1ccccc1)N1C[C@H](Cc2ccccc2)N(CC2CCCCC2)C(=O)C1=O	26	3	-5	6	.	.	.
O=C(Nc1cc(S(=O)(=O)Nc2ccc(Cl)cc2)ccc1O)c1ccc(S(=O)(=O)N2CCCCCC2)cc1	44*	47*	-1	2	34	73*	38*
COc1ccc(NC(=O)Nc2nnc(C(C)C)s2)cc1	-9	27	7	-4	.	.	.
O=C(O)COc1ccccc1/C=N/NC(=O)c1cc(-c2ccc(Cl)cc2)nc2ccccc12	24*	79*	-10	-3	53*	72*	33*	DNA CAG DR=i

Compound activity (PubChem BioAssay)
